From ChEMBL document CHEMBL3596194, “Design, synthesis and biological evaluation of bivalent benzoxazolone and benzothiazolone ligands as potential anti-inflammatory/analgesic agents” (Bioorg Med Chem, 2015)

Test system: not listed separately
Assay: Cytotoxicity against pig LLC-PK11 cells up to 25 ug/ml after 48 hrs by neutral red assay relative to control
Assay type: cell-based, Sus scrofa
Details: llc-pk11, 48 h
How it was run: (§1)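 Cells grown in RPMI-1640 with 10% bovine calf serum and amikacin at 37 °C, 5% CO2. Seeded at 25,000 cells/well and grown 24 h, then exposed 48 h to samples diluted in serum-free medium. Viability by Neutral Red; % decrease vs vehicle; IC50 from dose curves. Triplicate runs, mean reported; doxorubicin as positive control.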

Which Activity does the source give for O=c1sc2ccccc2n1CCCCCCN1CCN(CCCCn2c(=O)sc3ccccc32)CC1 here?
The Activity was “Non-toxic”.

For O=c1oc2ccccc2n1CCCCCN1CCN(CCCCCn2c(=O)oc3ccccc32)CC1, which Activity is on record?
Its Activity is “Non-toxic”.

Test system: Rattus norvegicus
Assay: Antiinflammatory activity in albino rat assessed as inhibition of carrageenan-induced paw edema at 30 mg/kg, ip administered 1 hr prior to carrageenan challenge measured 1 hr after induction of inflammation relative to control
Assay type: functional
Details: not given
How it was run: (§2)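 Adult albino rats of both sexes, 120–150 g, groups of five, pre-hydrated with 3 ml water orally. Compounds suspended in distilled water with few drops Tween 80, given ip 1 h before subplantar s.c. 1% carrageenan into right hind paw. Paw thickness measured by dial calipers, left paw as control. % inhibition = (1 – Lt/Lc) × 100 versus saline/Tween 80 group.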

For O=C(c1ccccc1)c1ccc2n1CCC2C(=O)O (stereo not given) [KETOROLAC], which inhibition in vivo at 30 mg/kg is on record?
The inhibition in vivo at 30 mg/kg was 70.5%.

Test system: SK-MEL
Assay: Cytotoxicity against human SK-MEL cells up to 25 ug/ml after 48 hrs by neutral red assay relative to control
Assay type: cell-based
Details: not given
How it was run: as §1

With O=c1sc2ccccc2n1CCCCN1CCN(CCCn2c(=O)sc3ccccc32)CC1 as the compound, how does the Activity read?
The Activity was “Non-toxic”.

With O=c1oc2ccccc2n1CCCCCN1CCN(CCCCCn2c(=O)oc3ccccc32)CC1 as the compound, how does the Activity read?
Its Activity is “Non-toxic”.

Test system: Rattus norvegicus
Assay: Antiinflammatory activity in albino rat assessed as inhibition of carrageenan-induced paw edema at 30 mg/kg, ip administered 1 hr prior to carrageenan challenge measured 2 hrs after induction of inflammation relative to control
Assay type: functional
Details: not given
How it was run: as §2

Which inhibition in vivo at 30 mg/kg does the source give for O=C(c1ccccc1)c1ccc2n1CCC2C(=O)O (stereo not given) [KETOROLAC] here?
The inhibition in vivo at 30 mg/kg was 74.2%.

Test system: not listed separately
Assay: Cytotoxicity against pig LLC-PK11 cells after 48 hrs by neutral red assay relative to control
Assay type: cell-based
Details: Sus scrofa, LLC-PK11, 48 h
How it was run: (§3)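 Cells grown in RPMI-1640 with 10% bovine calf serum and amikacin at 37°C, 5% CO₂. Seeded 25,000 cells/well, grown 24 h, then exposed to compounds diluted in serum-free medium for 48 h. Viability by Neutral Red uptake, % decrease versus vehicle control. IC50 from dose curves, triplicate means. Doxorubicin positive control.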

For O=c1sc2ccccc2n1CCCCN1CCN(CCCn2c(=O)sc3ccccc32)CC1, which IC50 is on record?
The IC50 was 19.2 µM.

Test system: Rattus norvegicus
Assay: Antiinflammatory activity in albino rat assessed as inhibition of carrageenan-induced paw edema at 30 mg/kg, ip administered 1 hr prior to carrageenan challenge measured 3 hrs after induction of inflammation relative to control
Assay type: functional
Details: not given
How it was run: as §2

Which inhibition in vivo at 30 mg/kg does the source give for O=C(c1ccccc1)c1ccc2n1CCC2C(=O)O (stereo not given) [KETOROLAC] here?
The inhibition in vivo at 30 mg/kg was 75.4%.

Test system: Vero
Assay: Cytotoxicity against African green monkey Vero cells after 48 hrs by neutral red assay relative to control
Assay type: cell-based
Details: chlorocebus sabaeus
How it was run: as §3

Which IC50 does the source give for O=c1oc2ccccc2n1CCCCCN1CCN(CCCCCn2c(=O)oc3ccccc32)CC1 here?
The IC50 was 19.4 µM.

Test system: Vero
Assay: Cytotoxicity against African green monkey Vero cells up to 25 ug/ml after 48 hrs by neutral red assay relative to control
Assay type: cell-based
Details: chlorocebus sabaeus
How it was run: as §1

With O=c1sc2ccccc2n1CCCCN1CCN(CCCn2c(=O)sc3ccccc32)CC1 as the compound, how does the Activity read?
The Activity was “Non-toxic”.

For O=c1sc2ccccc2n1CCCCCCN1CCN(CCCCn2c(=O)sc3ccccc32)CC1, which Activity is on record?
Its Activity is “Non-toxic”.

Test system: BT-549
Assay: Cytotoxicity against human BT549 cells up to 25 ug/ml after 48 hrs by neutral red assay relative to control
Assay type: cell-based
Details: bt-549, 48 h
How it was run: as §1

For O=c1sc2ccccc2n1CCCCN1CCN(CCCn2c(=O)sc3ccccc32)CC1, which Activity is on record?
The Activity was “Non-toxic”.

For O=c1oc2ccccc2n1CCCCCN1CCN(CCCCCn2c(=O)oc3ccccc32)CC1, which Activity is on record?
The Activity was “Non-toxic”.

Test system: Rattus norvegicus
Assay: Antiinflammatory activity in albino rat assessed as inhibition of carrageenan-induced paw edema at 30 mg/kg, ip administered 1 hr prior to carrageenan challenge measured 4 hrs after induction of inflammation relative to control
Assay type: functional
Details: not given
How it was run: as §2

For O=C(c1ccccc1)c1ccc2n1CCC2C(=O)O (stereo not given) [KETOROLAC], which inhibition in vivo at 30 mg/kg is on record?
Its inhibition in vivo at 30 mg/kg is 79.3%.

Test system: KB
Assay: Cytotoxicity against human KB cells after 48 hrs by neutral red assay relative to control
Assay type: cell-based
Details: not given
How it was run: as §3

For O=c1sc2ccccc2n1CCCCCCN1CCN(CCCCn2c(=O)sc3ccccc32)CC1, which IC50 is on record?
The IC50 was 19.5 µM.

Test system: BT-549
Assay: Cytotoxicity against human BT549 cells after 48 hrs by neutral red assay relative to control
Assay type: cell-based
Details: BT-549, 48 h
How it was run: as §3

For O=c1sc2ccccc2n1CCCCCCN1CCN(CCCCn2c(=O)sc3ccccc32)CC1, which IC50 is on record?
The IC50 was 21.3 µM.

Test system: not listed separately
Assay: Antiinflammatory activity in human SW1353 cells assessed as inhibition of PMA-induced NF-kappaB activity incubated for 30 mins prior to PMA challenge measured after 8 hrs by luciferase reporter gene assay
Assay type: cell-based
Details: not given
How it was run: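 SW1353 cells in DMEM/F12 with 10% FBS, electroporated with NF-κB luciferase plasmid (160 V, one 70-ms pulse), plated at 1.25 × 10⁵ cells/well. After 24 h, graded compound concentrations added 30 min before PMA 70 ng/mL, then 8 h incubation. Luciferase read-out, % inhibition versus vehicle, IC50 from dose curves. Sp-1 reporter served as nonspecific control.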

With O=c1sc2ccccc2n1CCCCN1CCN(CCCn2c(=O)sc3ccccc32)CC1 as the compound, how does the IC50 read?
The IC50 was 1.71 µM.

With O=c1sc2ccccc2n1CCCCCCN1CCN(CCCCn2c(=O)sc3ccccc32)CC1 as the compound, how does the IC50 read?
Its IC50 is 0.83 µM.

With O=c1oc2ccccc2n1CCCCCN1CCN(CCCCCn2c(=O)oc3ccccc32)CC1 as the compound, how does the IC50 read?
Its IC50 is 3.43 µM.

Test system: SK-OV-3
Assay: Cytotoxicity against human SKOV3 cells up to 25 ug/ml after 48 hrs by neutral red assay relative to control
Assay type: cell-based
Details: sk-ov-3, 48 h
How it was run: as §1

Which Activity does the source give for O=c1sc2ccccc2n1CCCCN1CCN(CCCn2c(=O)sc3ccccc32)CC1 here?
Its Activity is “Non-toxic”.

With O=c1sc2ccccc2n1CCCCCCN1CCN(CCCCn2c(=O)sc3ccccc32)CC1 as the compound, how does the Activity read?
Its Activity is “Non-toxic”.

With O=c1oc2ccccc2n1CCCCCN1CCN(CCCCCn2c(=O)oc3ccccc32)CC1 as the compound, how does the Activity read?
The Activity was “Non-toxic”.

Test system: SK-MEL
Assay: Cytotoxicity against human SK-MEL cells after 48 hrs by neutral red assay relative to control
Assay type: cell-based
Details: not given
How it was run: as §3

Which IC50 does the source give for O=c1sc2ccccc2n1CCCCCCN1CCN(CCCCn2c(=O)sc3ccccc32)CC1 here?
Its IC50 is 14.5 µM.

Test system: KB
Assay: Cytotoxicity against human KB cells up to 25 ug/ml after 48 hrs by neutral red assay relative to control
Assay type: cell-based
Details: not given
How it was run: as §1

Which Activity does the source give for O=c1sc2ccccc2n1CCCCN1CCN(CCCn2c(=O)sc3ccccc32)CC1 here?
Its Activity is “Non-toxic”.

With O=c1oc2ccccc2n1CCCCCN1CCN(CCCCCn2c(=O)oc3ccccc32)CC1 as the compound, how does the Activity read?
Its Activity is “Non-toxic”.
